# Test results from the RNAGym collection of RNA variant scans (doi:10.1126/science.aae0568).
# Fewer inactive variants are shown than the library holds.
# B1: tRNA (parent)
# chain: GUUCCGUUGGCGUAAUGGUAACGCGUCUCCCUCCUAAGGAGAAGACUGCGGGUUCGAGUCCCGUACGGAACG
# Variants of: B1
# Test: yeast fitness relative to wild type (ratio to wild type); higher = fitter; tRNA-Arg(CCU), competitive growth, 37 C, YPD
# Procedure, shortened: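 Start and end populations of a pooled competition were compared by 100-nucleotide paired-end sequencing of gene amplicons. The Saccharomyces cerevisiae strains carried tRNA-Arg(CCU) gene variants at the native genomic locus, synthesised with a 3% per-site mutation rate at 69 sites, and competed in YPD at 37°C for 24 hours in six parallel replicates. Darwinian fitness relative to wild type was based on the change in genotype frequencies. Genotypes required ≥ 100 starting reads, and estimates < 0.5 were set to 0.5.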
row,Variant,yeast fitness
1,GUUCCGUUGGCGUAAUAGUAACGCCUCUCCCUCCUAAGGAGAAGACUGCGGGUUCGAGUCCCGUUCGGAACG [G17A G25C A65U],0.625
2,GUUCCGUUGGCGUAAUAGUAACGCGUCUCCCUCCUAAGGAGAAGACUGCGGGUUCCAGUCCCGUACGGAACG [G17A G56C],0.527
3,GUUCCGUUGGCGUAAUAGUAACGCGUCUCCCUCCUAAGGAGAAGACUGCGGGUUCGAGUCCCAUACGGAACG [G17A G63A],0.744
4,GUUCCGUUGGCGUAAUAGUAACGCGUCUCCCUCCUAAGGAGAAGACUGCGGGUUCGAGUCCCCUACGGAACG [G17A G63C],0.579
5,GUUCCGUUGGCGUAAUAGAACCGCGUCUCCCUCCUAAGGAGAACACUGCGGGUUCGAGUCCCGUACGGAACG [G17A U19A A21C G44C],≤ 0.5
6,GUUCCGUUGGCGUAAUAGCAACGCGUCUCCCUCCUAAGGAGAAGACUGCGGGUUCGAGUCCCGUAUGGAACG [G17A U19C C66U],0.665
7,GUUCCGUUGGCGUAAUAGUAACGCGCCUCCCUCCUAAGGAGAAGACUGCGGGUUCGAGUCUCGUACAGAACG [G17A U26C C61U G67A],≤ 0.5
8,GUUCCGUUGGCGUAAUAGUAACGCGUCCCCCUCCUAAGGAGCAGACUGCGGGUUCGAGUCCCGUAUGGAACG [G17A U28C A42C C66U],≤ 0.5
9,GUUCCGUUGGCGUAAUAGUAACGCGUCCCCCUCCUAAGGAGCAGACAGCGGGUUCGAGUCCCGUAUGGAACG [G17A U28C A42C U47A C66U],≤ 0.5
10,GUUCCGUUGGCGUAAUAGUAACGCGUCGCCCUCCUAAGGAGAAGACUGCGGGUUCGAGUCCGGUACGGAACG [G17A U28G C62G],≤ 0.5
11,GUUCCGUUGGCGUAAUAGUAACGCGUCUCCCACCUAAGGAGAAGACUGCGGGUUCGAGUCCCGUACGGAACG [G17A U32A],0.691
12,GUUCCGUUGGCGUAAUAGUAACGCGUCUCCCACCUAAGGAGAAGACUGCGGGUCCGAGUCCCGUACGGAACG [G17A U32A U54C],≤ 0.5
13,GUUCCGUUGGCGUAAUAGUAACGCGUCUCCCCCCUAGGGAGAAGACUGCGGGUUCGAGUCCCGUACGGCACG [G17A U32C A37G A69C],0.5
14,GUUCCGUUGGCGUAAUAGUAACGCGUCUCCCUCCGAAGGAGAAGACUCCGGGUUCGAGUCCCGUAUGGAACG [G17A U35G G48C C66U],0.535
15,GUUCCGUUGGCGUAAUCGUAACGCGUCUCCCUCCUAAGGAGAAGACUGCGGGUUCGAGUCCCGUACGGAACG [G17C],0.7
16,GUUCCGUUGGCGUAAUCGUCACGCGUCUCCCUCCUAAGGAGAAGACUGCGGGUUCGAGUCCCGUACGGAACG [G17C A20C],0.54
17,GUUCCGUUGGCGUAAUCGUGACGCGUCUCCCUCCUAAGGAGAAGACUGCGGGUUCGGGUCCUGUACGGAACG [G17C A20G A57G C62U],≤ 0.5
18,GUUCCGUUGGCGUAAUCGUUACGCGUCUCCCUCCUAAGGAGAAGACUGCGGGUUCGAGUCCCGUAAGGAACG [G17C A20U C66A],≤ 0.5
19,GUUCCGUUGGCGUAAUCGUUACGCGUCUCCCUCCUAAGGAGAAGACUGCGGGUACGAGUCUCGUACGGAACG [G17C A20U U54A C61U],0.546

row,Variant,yeast fitness
1,GUUCCGUUGGCGUAAUCGUAACGCGUCUCCCUCCUACGGAGAAGACUGCGGGUUCGAGUCCCGUACGGAACG [G17C A37C],0.644
2,GUUCCGUUGGCGUAAUCGUAACGCGUCUCCCUCCUAUGGAGAAGACUGCGGGUUCGAGUCCCGUACGGCACG [G17C A37U A69C],≤ 0.5
3,GUUCCGUUGGCGUAAUCGUAACGCGUCUCCCUCCUAAGGGGCAGUCUGCGGGUCCGAGUCCCGUACGGAACG [G17C A40G A42C A45U U54C],≤ 0.5
4,GUUCCGUUGGCGUAAUCGUAACGCGUCUCCCUCCUAAGGAGCAGACUGCGGGUUCGAGUCCCGUAUGGAACG [G17C A42C C66U],≤ 0.5
5,GUUCCGUUGGCGUAAUCGUAACGCGUCUCCCUCCUAAGGAGACGACUGCGAGUUCGAGUCCCGUACGGAACG [G17C A43C G51A],≤ 0.5
6,GUUCCGUUGGCGUAAUCGUAAGGAGUCUCCCUCCUAAGGAGAAGACUGCGGGUUCGAGUCCAGUACGGAACG [G17C C22G C24A C62A],≤ 0.5
7,GUUCCGUUGGCGUAAUCGUAAGGAGUCUCCCUCCUAAGGAGAAGACUGCGGGUUCGAGUCCAGUACGGACCG [G17C C22G C24A C62A A70C],0.57
8,GUUCCGUUGGCGUAAUCGUAAGGAGUCUCCCUCCUAAGGAGAAGACUGCGGGUUCGAGUCCAGUAUGGAACG [G17C C22G C24A C62A C66U],≤ 0.5
9,GUUCCGUUGGCGUAAUCGUAAGGCGUCUCCCUCCUAAGGAGAAGACUGCGGGUUGGAGUACCGUACGGAACG [G17C C22G C55G C60A],≤ 0.5
10,GUUCCGUUGGCGUAAUCGUAAGGCGUCUCCCUCCUAAGGAGAAGACUGCGGAUUCGAGUCCCGUACGGAACG [G17C C22G G52A],≤ 0.5
11,GUUCCGUUGGCGUAAUCGUAACGAGUCUCCCUCCUAAGGAGAAGCCUGCGGAUUCGAGUCCCGUACGGAACG [G17C C24A A45C G52A],≤ 0.5
12,GUUCCGUUGGCGUAAUCGUAACGGGUCACUCUCCUAAGGAGAAGACUGCGGGUUCGAGUCCCGUUCGGAACG [G17C C24G U28A C30U A65U],≤ 0.5
13,GUUCCGUUGGCGUAAUCGUAACGUGUCUCCCUCCUAAGGAGAAGAGUGCGGGUUCGAGUCCGGUACGGAACG [G17C C24U C46G C62G],0.572
14,GUUCCGUUGGCGUAAUCGUAACGUGUCUCCCUCCUAAGGAGAAGACUGUGGGUUCGAGACCCGUACGGAACG [G17C C24U C49U U59A],0.533
15,GUUCCGUUGGCGUAAUCGUAACGCGUGCCCCUCCUAAGGAGAAGACUGCGGGUUCGAGUCCCGUUCGGAACG [G17C C27G U28C A65U],≤ 0.5
16,GUUCCGUUGGCGUAAUCGUAACGCGUUUCCCUCCUAAGGAGAAGACUGCGGGUUCGAGUCCCGUCCGGAACG [G17C C27U A65C],0.54
17,GUUCCGUUGGCGUAAUCGUAACGCGUCUUCCUCCUAAGGAGAAGACUGCGGGUUCGAGUCCCGUACGGAACG [G17C C29U],0.545
18,GUUCCGUUGGCGUAAUCGUAACGCGUCUUCCUCCUACGGAGAAGACUGCGGGUUCGAGUCCCGUCCGGAACG [G17C C29U A37C A65C],0.555
